According to PMC13170702 (Nuclear medicine and biology, 2025):

Columns and labels:
[1] = organ radiation dose estimates, both OLINDA software versions; assay type: in vivo, human
Summary of the method: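 Per-participant organ doses from OLINDA 1.1 (ICRP-60) and 2.0 (ICRP-103) were pooled by sex as mean ± SD (n = 4 per sex), in mGy/MBq; effective dose in mSv/MBq. Males and females were compared at p < 0.05. Kidney dose per MBq was related to injected activity and benchmarked against FDA 21CFR361 single-study limits (30 mSv whole body; 50 mGy other organs).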

[2] = whole-body PET-MR biodistribution and TIAC determination; assay type: in vivo, human
Summary of the method: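 Tracer 70.3–355 MBq was given as an i.v. bolus; whole-body PET-MR used 6 bed positions. WB1–WB5 ran 0–34 min (1 min/bed), WB6–7 35–60 min (2 min/bed), WB8 80–104 min and WB9 180–214 min (4 min/bed). Voiding and water were allowed in breaks. SUV was read from AMIDE VOIs at early times (<1 h). Decay-corrected %IA per organ VOI over time was fitted by the exponential model (OLINDA/EXM 1.1) for TIACs.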

[3] = range of sex means from both software versions

Q: What does the source list for COC(=O)[C@@H](N)CC(=O)Nc1ccc2c(c1)Cc1cc([18F])ccc1-2 [[^18F]RP-115, methyl N^4-(7-[^18F]fluoro-9H-fluoren-2-yl)asparaginate]?
A: kidney dose per injected activity used for the limit ([1]; 0.237 mGy/MBq × 211 MBq = 50 mGy): 0.237 mGy/MBq; renal estimated radiation dose ([1]; Males 1–2 and Female 2, 289–355 MBq given): > 50 mSv; ratio of estimated kidney dose to radioactivity given ([1]; Males 1–2 and Female 4): > 0.21 mGy/MBq; critical organ ([1]; highest mean absorbed dose, primary route of elimination): kidneys; estimated absorbed doses, remaining organs and tissues and Effective dose ([1]; organs other than kidneys, liver, small intestine): < 0.035 mGy/MBq; kidneys mean absorbed estimated radiation dose [1, 3]: 0.142 to 0.214 mGy/MBq; liver mean absorbed dose [1, 3]: 0.0392 to 0.0449 mGy/MBq; SUV, brain and spinal tissues ([2]; 27–34 min after injection): > 1; SUV, major organs, CNS and peripheral tissues ([2]; 27–34 min after injection): > 1; TIAC, Brain ([2]; F1 (189 MBq)): 0.084 MBq-h/MBq; TIAC, Gallbladder wall ([2]; F1 (189 MBq)): 0.0031 MBq-h/MBq; TIAC, Heart contents ([2]; F1 (189 MBq)): 0.00463 MBq-h/MBq; TIAC, Heart wall ([2]; F1 (189 MBq)): 0.0155 MBq-h/MBq; TIAC, Kidneys ([2]; F1 (189 MBq)): 0.25 MBq-h/MBq; TIAC, Liver ([2]; F1 (189 MBq)): 0.209 MBq-h/MBq; TIAC, Lungs ([2]; F1 (189 MBq)): 0.274 MBq-h/MBq; TIAC, Pancreas ([2]; F1 (189 MBq)): 0.00899 MBq-h/MBq; TIAC, Remainder ([2]; F1 (189 MBq)): 1.28 MBq-h/MBq; TIAC, Small intestine ([2]; F1 (189 MBq)): 0.0843 MBq-h/MBq; TIAC, Spleen ([2]; F1 (189 MBq)): 0.0284 MBq-h/MBq; TIAC, Thymus ([2]; F1 (189 MBq)): 0.00372 MBq-h/MBq; TIAC, Thyroid ([2]; F1 (189 MBq)): 0.00052 MBq-h/MBq; TIAC, Urinary bladder contents ([2]; F1 (189 MBq)): 0.138 MBq-h/MBq; TIAC, Uterus/Uterine wall ([2]; F1 (189 MBq)): 0.00432 MBq-h/MBq; TIAC, Brain ([2]; F2, no voiding (355 MBq)): 0.075 MBq-h/MBq; TIAC, Gallbladder wall ([2]; F2, no voiding (355 MBq)): 0.00204 MBq-h/MBq; TIAC, Heart contents ([2]; F2, no voiding (355 MBq)): 0.00054 MBq-h/MBq; TIAC, Heart wall ([2]; F2, no voiding (355 MBq)): 0.0118 MBq-h/MBq; TIAC, Kidneys ([2]; F2, no voiding (355 MBq)): 0.391 MBq-h/MBq; TIAC, Liver ([2]; F2, no voiding (355 MBq)): 0.202 MBq-h/MBq; TIAC, Lungs ([2]; F2, no voiding (355 MBq)): 0.31 MBq-h/MBq; TIAC, Pancreas ([2]; F2, no voiding (355 MBq)): 0.00377 MBq-h/MBq; TIAC, Small intestine ([2]; F2, no voiding (355 MBq)): 0.0474 MBq-h/MBq; TIAC, Spleen ([2]; F2, no voiding (355 MBq)): 0.00188 MBq-h/MBq; TIAC, Thymus ([2]; F2, no voiding (355 MBq)): 0.00178 MBq-h/MBq; TIAC, Thyroid ([2]; F2, no voiding (355 MBq)): 0.0047 MBq-h/MBq; TIAC, Urinary bladder contents ([2]; F2, no voiding (355 MBq)): 0.127 MBq-h/MBq; TIAC, Uterus/Uterine wall ([2]; F2, no voiding (355 MBq)): 0.0564 MBq-h/MBq; TIAC, Brain ([2]; F3 (117 MBq)): 0.0606 MBq-h/MBq; TIAC, Gallbladder wall ([2]; F3 (117 MBq)): 0.00328 MBq-h/MBq; TIAC, Heart contents ([2]; F3 (117 MBq)): 0.00112 MBq-h/MBq; TIAC, Heart wall ([2]; F3 (117 MBq)): 0.0131 MBq-h/MBq; TIAC, Kidneys ([2]; F3 (117 MBq)): 0.266 MBq-h/MBq; TIAC, Liver ([2]; F3 (117 MBq)): 0.262 MBq-h/MBq; TIAC, Lungs ([2]; F3 (117 MBq)): 0.186 MBq-h/MBq; TIAC, Pancreas ([2]; F3 (117 MBq)): 0.00504 MBq-h/MBq; TIAC, Remainder ([2]; F3 (117 MBq)): 1.44 MBq-h/MBq; TIAC, Small intestine ([2]; F3 (117 MBq)): 0.0667 MBq-h/MBq; TIAC, Spleen ([2]; F3 (117 MBq)): 0.011 MBq-h/MBq; TIAC, Thymus ([2]; F3 (117 MBq)): 0.00146 MBq-h/MBq; TIAC, Thyroid ([2]; F3 (117 MBq)): 0.00131 MBq-h/MBq; TIAC, Urinary bladder contents ([2]; F3 (117 MBq)): 0.00659 MBq-h/MBq; TIAC, Uterus/Uterine wall ([2]; F3 (117 MBq)): 0.0115 MBq-h/MBq; TIAC, Brain ([2]; F4 (167 MBq)): 0.0781 MBq-h/MBq; TIAC, Gallbladder wall ([2]; F4 (167 MBq)): 0.00062 MBq-h/MBq; TIAC, Heart contents ([2]; F4 (167 MBq)): 0.0015 MBq-h/MBq; TIAC, Heart wall ([2]; F4 (167 MBq)): 0.0212 MBq-h/MBq; TIAC, Kidneys ([2]; F4 (167 MBq)): 0.245 MBq-h/MBq; TIAC, Liver ([2]; F4 (167 MBq)): 0.192 MBq-h/MBq; TIAC, Lungs ([2]; F4 (167 MBq)): 0.231 MBq-h/MBq; TIAC, Pancreas ([2]; F4 (167 MBq)): 0.0053 MBq-h/MBq; TIAC, Remainder ([2]; F4 (167 MBq)): 1.22 MBq-h/MBq; TIAC, Small intestine ([2]; F4 (167 MBq)): 0.126 MBq-h/MBq; TIAC, Spleen ([2]; F4 (167 MBq)): 0.0057 MBq-h/MBq; TIAC, Thymus ([2]; F4 (167 MBq)): 0.0021 MBq-h/MBq; TIAC, Thyroid ([2]; F4 (167 MBq)): 0.0009 MBq-h/MBq; TIAC, Urinary bladder contents ([2]; F4 (167 MBq)): 0.0319 MBq-h/MBq; TIAC, Uterus/Uterine wall ([2]; F4 (167 MBq)): 0.0133 MBq-h/MBq; TIAC, Brain ([2]; M1 (326 MBq)): 0.0947 MBq-h/MBq; TIAC, Gallbladder wall ([2]; M1 (326 MBq)): 0.00525 MBq-h/MBq; TIAC, Heart contents ([2]; M1 (326 MBq)): 0.00354 MBq-h/MBq; TIAC, Heart wall ([2]; M1 (326 MBq)): 0.0301 MBq-h/MBq; TIAC, Kidneys ([2]; M1 (326 MBq)): 0.351 MBq-h/MBq; TIAC, Liver ([2]; M1 (326 MBq)): 0.34 MBq-h/MBq; TIAC, Lungs ([2]; M1 (326 MBq)): 0.322 MBq-h/MBq; TIAC, Pancreas ([2]; M1 (326 MBq)): 0.0022 MBq-h/MBq; TIAC, Remainder ([2]; M1 (326 MBq)): 1.27 MBq-h/MBq; TIAC, Small intestine ([2]; M1 (326 MBq)): 0.161 MBq-h/MBq; TIAC, Spleen ([2]; M1 (326 MBq)): 0.0528 MBq-h/MBq; TIAC, Thymus ([2]; M1 (326 MBq)): 0.00576 MBq-h/MBq; TIAC, Thyroid ([2]; M1 (326 MBq)): 0.0007 MBq-h/MBq; TIAC, Urinary bladder contents ([2]; M1 (326 MBq)): 0.00668 MBq-h/MBq; TIAC, Brain ([2]; M2 (289 MBq)): 0.0531 MBq-h/MBq; TIAC, Gallbladder wall ([2]; M2 (289 MBq)): 0.0017 MBq-h/MBq; TIAC, Heart contents ([2]; M2 (289 MBq)): 0.0248 MBq-h/MBq; TIAC, Heart wall ([2]; M2 (289 MBq)): 0.202 MBq-h/MBq; TIAC, Kidneys ([2]; M2 (289 MBq)): 0.424 MBq-h/MBq; TIAC, Liver ([2]; M2 (289 MBq)): 0.19 MBq-h/MBq; TIAC, Lungs ([2]; M2 (289 MBq)): 0.0012 MBq-h/MBq; TIAC, Pancreas ([2]; M2 (289 MBq)): 0.111 MBq-h/MBq; TIAC, Remainder ([2]; M2 (289 MBq)): 1.37 MBq-h/MBq; TIAC, Small intestine ([2]; M2 (289 MBq)): 0.00196 MBq-h/MBq; TIAC, Spleen ([2]; M2 (289 MBq)): 0.0158 MBq-h/MBq; TIAC, Thymus ([2]; M2 (289 MBq)): 0.0013 MBq-h/MBq; TIAC, Thyroid ([2]; M2 (289 MBq)): 0.00039 MBq-h/MBq; TIAC, Urinary bladder contents ([2]; M2 (289 MBq)): 0.017 MBq-h/MBq; TIAC, Brain ([2]; M3 (70.3 MBq)): 0.0611 MBq-h/MBq; TIAC, Gallbladder wall ([2]; M3 (70.3 MBq)): 0.00199 MBq-h/MBq; TIAC, Heart contents ([2]; M3 (70.3 MBq)): 0.0027 MBq-h/MBq; TIAC, Heart wall ([2]; M3 (70.3 MBq)): 0.0297 MBq-h/MBq; TIAC, Kidneys ([2]; M3 (70.3 MBq)): 0.286 MBq-h/MBq; TIAC, Liver ([2]; M3 (70.3 MBq)): 0.249 MBq-h/MBq; TIAC, Lungs ([2]; M3 (70.3 MBq)): 0.298 MBq-h/MBq; TIAC, Pancreas ([2]; M3 (70.3 MBq)): 0.00353 MBq-h/MBq; TIAC, Remainder ([2]; M3 (70.3 MBq)): 1.29 MBq-h/MBq; TIAC, Small intestine ([2]; M3 (70.3 MBq)): 0.0651 MBq-h/MBq; TIAC, Spleen ([2]; M3 (70.3 MBq)): 0.0218 MBq-h/MBq; TIAC, Thymus ([2]; M3 (70.3 MBq)): 0.00217 MBq-h/MBq; TIAC, Thyroid ([2]; M3 (70.3 MBq)): 0.00057 MBq-h/MBq; TIAC, Urinary bladder contents ([2]; M3 (70.3 MBq)): 0.0429 MBq-h/MBq; TIAC, Brain ([2]; M4 (153 MBq)): 0.078 MBq-h/MBq; TIAC, Gallbladder wall ([2]; M4 (153 MBq)): 0.00356 MBq-h/MBq; TIAC, Heart contents ([2]; M4 (153 MBq)): 0.0033 MBq-h/MBq; TIAC, Heart wall ([2]; M4 (153 MBq)): 0.0276 MBq-h/MBq; TIAC, Kidneys ([2]; M4 (153 MBq)): 0.332 MBq-h/MBq; TIAC, Liver ([2]; M4 (153 MBq)): 0.229 MBq-h/MBq; TIAC, Lungs ([2]; M4 (153 MBq)): 0.214 MBq-h/MBq; TIAC, Pancreas ([2]; M4 (153 MBq)): 0.00723 MBq-h/MBq; TIAC, Remainder ([2]; M4 (153 MBq)): 1.39 MBq-h/MBq; TIAC, Small intestine ([2]; M4 (153 MBq)): 0.12 MBq-h/MBq; TIAC, Spleen ([2]; M4 (153 MBq)): 0.0354 MBq-h/MBq; TIAC, Thymus ([2]; M4 (153 MBq)): 0.00492 MBq-h/MBq; TIAC, Thyroid ([2]; M4 (153 MBq)): 0.00105 MBq-h/MBq; TIAC, Urinary bladder contents ([2]; M4 (153 MBq)): 0.0178 MBq-h/MBq
